According to BindingDB's records for doi:10.1021/jm00031a021 (Tap Pharmaceuticals, 1994):
Where a SMILES comes first, the peptide text is derived from it. [ ]: non-standard residue; d: D form. The star is where a group is joined. Desaminotyrosyl = O=C(CCc1ccc(O)cc1)*

target: T1, Gonadotropin-releasing hormone receptor (Rattus norvegicus, UniProt P30969); assay: Inhibition of the in vitro binding of [125I]-labeled leuprolide to the rat pituitary luteinizing hormone releasing hormone (LHRH) receptor.
T1 sequence (P30969 whole entry): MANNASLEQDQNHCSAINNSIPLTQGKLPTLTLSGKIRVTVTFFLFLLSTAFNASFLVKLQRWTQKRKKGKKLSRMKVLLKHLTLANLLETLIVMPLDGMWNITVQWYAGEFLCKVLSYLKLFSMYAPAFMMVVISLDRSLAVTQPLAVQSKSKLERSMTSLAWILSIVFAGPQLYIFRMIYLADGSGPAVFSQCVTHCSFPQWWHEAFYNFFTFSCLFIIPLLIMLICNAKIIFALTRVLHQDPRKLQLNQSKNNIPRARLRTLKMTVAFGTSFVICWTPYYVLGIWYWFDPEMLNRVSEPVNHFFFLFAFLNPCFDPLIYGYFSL
How it was run: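 Rat pituitary LHRH receptor binding with 125I-labeled leuprolide as radioligand. pKI is the negative log of the analogue concentration inhibiting 50% of tracer binding. Compounds tested as TFA salts.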

Q: How did the Ki turn out when `CCNC(=O)[C@H]1CCCN1C(=O)[C@H](CCCN=C(N)N)NC(=O)[C@H](CC(C)C)NC(=O)[C@@H](Cc1c[nH]c2ccccc12)NC(=O)[C@H](Cc1ccc(O)cc1)NC(=O)[C@@H]1CCCN1C(=O)[C@H](Cc1c[nH]c2ccccc12)NC(=O)CCc1ccc(F)cc1` was run?
A: Its Ki is 0.832 nM.

Q: Which Ki does the source give for `CCNC(=O)[C@H]1CCCN1C(=O)[C@H](CCCN=C(N)N)NC(=O)[C@H](CC(C)C)NC(=O)[C@@H](CCCCNC(=O)c1cccnc1)NC(=O)[C@H](Cc1ccc(O)cc1)NC(=O)[C@H](CO)NC(=O)C(Cc1c[nH]c2ccccc12)NC(=O)CCc1ccc(F)cc1` (stereo not given in full) here?
A: Its Ki is 0.347 nM.

Q: How did the Ki turn out when `CCNC(=O)[C@@H]1CCCN1C(=O)[C@H](CCCN=C(N)N)NC(=O)[C@H](CC(C)C)NC(=O)[C@@H](Cc1c[nH]c2ccccc12)NC(=O)[C@H](Cc1ccc(O)cc1)NC(=O)[C@H](CO)NC(=O)[C@H](Cc1c[nH]c2ccccc12)NC(=O)CCc1cccc(F)c1` was run?
A: The Ki was 1.35 nM.

Q: `CCNC(=O)[C@H]1CCCN1C(=O)[C@H](CCCN=C(N)N)NC(=O)[C@H](CC(C)C)NC(=O)[C@@H](Cc1c[nH]c2ccccc12)NC(=O)[C@H](Cc1ccc(O)cc1)NC(=O)[C@H](CO)NC(=O)[C@H](Cc1cccc2ccccc12)NC(=O)CCc1ccc(F)cc1` was tested. Which Ki did it give?
A: The Ki was 0.017 nM.

Q: With `CCNC(=O)[C@@H]1CCCN1C(=O)[C@H](CCCN=C(N)N)NC(=O)[C@H](CC(C)C)NC(=O)[C@@H](Cc1c[nH]c2ccccc12)NC(=O)[C@H](Cc1ccc(O)cc1)NC(=O)[C@H](CO)NC(=O)[C@H](Cc1c[nH]c2ccccc12)NC(=O)CCc1ccc(F)cc1F` as the compound, how does the Ki read?
A: The Ki was 0.04 nM.

Q: `CCNC(=O)[C@H]1CCCN1C(=O)[C@H](CCCN=C(N)N)NC(=O)[C@H](CC(C)C)NC(=O)[C@@H](Cc1ccc(O)cc1)NC(=O)[C@@H](Cc1ccc(O)cc1)NC(=O)[C@H](CO)NC(=O)[C@H](Cc1c[nH]c2ccccc12)NC(=O)CCc1ccc(F)cc1` was tested. Which Ki did it give?
A: Its Ki is 0.038 nM.

Q: Which Ki does the source give for `CCNC(=O)[C@H]1CCCN1C(=O)[C@H](CCCN=C(N)N)NC(=O)[C@H](CC(C)C)NC(=O)[C@@H](CCCCNC(=O)c1cccnc1)NC(=O)[C@H](Cc1ccc(O)cc1)N(C)C(=O)[C@H](CO)NC(=O)[C@H](Cc1c[nH]c2ccccc12)NC(=O)CCc1cccc(F)c1` here?
A: Its Ki is 0.026 nM.

Q: `CCNC(=O)[C@H]1CCCN1C(=O)[C@H](CCCN=C(N)N)NC(=O)[C@H](CC(C)C)NC(=O)[C@@H](Cc1ccc(O)cc1)NC(=O)[C@@H](Cc1ccc(O)cc1)NC(=O)[C@H](CO)NC(=O)[C@@H](Cc1c[nH]c2ccccc12)NC(=O)CCc1ccc(F)cc1` was tested. Which Ki did it give?
A: Its Ki is 0.01 nM.

Q: `CCNC(=O)[C@@H]1CCCN1C(=O)[C@H](CCCN=C(N)N)NC(=O)[C@H](CC(C)C)NC(=O)[C@@H](Cc1c[nH]c2ccccc12)NC(=O)[C@H](Cc1ccc(O)cc1)NC(=O)[C@H](CO)NC(=O)[C@H](Cc1c[nH]c2ccccc12)NC(=O)CCc1ccc(O)cc1` (Desaminotyrosyl-WSY[dW]LRP-NHEt) was tested. Which Ki did it give?
A: Its Ki is 0.085 nM.

Q: With `CCNC(=O)[C@H]1CCCN1C(=O)[C@H](CCCN=C(N)N)NC(=O)[C@H](CC(C)C)NC(=O)[C@@H](Cc1c[nH]c2ccccc12)NC(=O)[C@H](Cc1ccc(O)cc1)NC(=O)[C@H](CO)NC(=O)[C@H](Cc1c[nH]c2ccccc12)NC(=O)CCc1ccc(Cl)cc1` as the compound, how does the Ki read?
A: The Ki was 0.076 nM.
